Test results published in publication PMC5567870 (Journal of natural products, 2017).
pKd: −log10 of the molar value.

Key:
[1] = tested on: RGS17ΔN–Gαo interaction in HEK293T cells; test: Confocal localization of GFP-RGS17ΔN cotransfected with hGαo; type: cell-based; conditions: 100 µM, imaging time course
[2] = target: T1, RGS17ΔN–Gαo interaction in HEK293T cells (Homo sapiens, UniProt Q9UGC6); test: as above; type: cell-based; conditions: for delocalization of RGS17ΔN from the cell membrane: 100 µM; for delocalization of RGS17ΔN from the cell membrane, GFP signal quantification: 10 µM, longer time course
T1 sequence (Q9UGC6 61-210): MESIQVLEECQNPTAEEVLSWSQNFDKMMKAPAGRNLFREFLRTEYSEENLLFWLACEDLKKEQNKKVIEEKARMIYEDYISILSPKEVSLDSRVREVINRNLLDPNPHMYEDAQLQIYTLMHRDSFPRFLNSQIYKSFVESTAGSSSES

Gα protein = Gα protein (Homo sapiens, UniProt P09471); test: Differential scanning fluorimetry; type: binding; conditions: DSF, data not shown
Sequence of Gα protein (P09471 whole entry): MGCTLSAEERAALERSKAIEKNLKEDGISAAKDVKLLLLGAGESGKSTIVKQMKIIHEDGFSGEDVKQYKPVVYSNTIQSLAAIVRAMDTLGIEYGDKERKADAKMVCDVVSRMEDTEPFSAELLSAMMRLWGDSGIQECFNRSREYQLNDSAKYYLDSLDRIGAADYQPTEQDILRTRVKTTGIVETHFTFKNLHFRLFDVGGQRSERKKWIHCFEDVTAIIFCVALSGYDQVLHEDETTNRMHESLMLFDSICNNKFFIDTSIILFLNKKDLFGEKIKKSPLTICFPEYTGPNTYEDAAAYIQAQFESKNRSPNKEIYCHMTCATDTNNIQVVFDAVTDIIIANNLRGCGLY

A549 lung tumor cells = test: Growth of A549 lung tumor cells; type: cell-based; conditions: up to 1 µM, 6 days in culture, relative to DMSO control
In short: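 Subconfluent A549 cells were trypsinized, counted and plated at 1000 per well in 24-well plates, then left to attach overnight. Triplicate wells received test compound or matched DMSO (≤0.2% final). Confluence was imaged every 2 h for 6 days, with images checked to exclude morphology effects. Change in confluence was expressed relative to DMSO and plotted against concentration. IC50 was solved by linear regression at 0.5 relative growth.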

RGS17ΔN (1ZV4 construct) = target: T2, RGS17ΔN (1ZV4 construct) (Homo sapiens, UniProt Q9UGC6); test: Covalent modification of RGS17 by ESI-TOFMS; type: binding; conditions: ESITOFMS, 5:1 test compound to RGS17, 72 h
T2 sequence (Q9UGC6 72-206): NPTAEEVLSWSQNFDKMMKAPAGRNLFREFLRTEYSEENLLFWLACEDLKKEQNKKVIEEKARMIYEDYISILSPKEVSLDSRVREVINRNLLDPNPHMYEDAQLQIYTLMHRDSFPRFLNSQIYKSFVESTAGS
In short: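 Protein: RGS17ΔN (1ZV4 construct) at 20 µM in 25 mM HEPES, 100 mM NaCl, 5% DMSO, pH 8. Incubated at 4 °C for 72 h with or without 100 µM test compound. Dialysed 24 h at 4 °C against 25 mM NH4HCO3 and 100 µM NaCl to remove noncovalent compound, with a second dialysis for some compounds. Analysed by direct-infusion positive-mode ESI-TOF with spectral deconvolution.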

RGS17 [3] = target: T3, RGS17 (Homo sapiens, UniProt Q9UGC6); test: Isothermal titration calorimetry; type: binding; conditions: for change in enthalpy ΔH / entropic change TΔS / protein:ligand binding stoichiometry / ΔG binding: ITC
T3 sequence (Q9UGC6 72-206 limits assumed): T2 sequence (Q9UGC6 72-206)

RGS17 [4] = target: T3, RGS17; test: Differential scanning fluorimetry; type: binding; conditions: DSF
TEM4-18 cells = test: Prostate tumor cell growth, TEM4-18; type: cell-based; conditions: dose-response
CREB phosphorylation = CREB phosphorylation upon stimulation with forskolin; type: cell-based; conditions: compared to DMSO-treated controls, data not shown
PC3E cells = test: Prostate tumor cell growth, PC3E; type: cell-based; conditions: for inhibition of PC3E cell growth: dose-response; for sensitization of PC3E cells by overexpression of RGS17: transient transfection, data not shown
RWPE-1 cells = test: Prostate cell growth, RWPE-1; type: cell-based; conditions: immortalized epithelial, normal cells
[5] = target: T4, RGS17–Gαo interaction in HEK293T cells (Homo sapiens, UniProt Q9UGC6); test: Confocal localization of GFP full-length RGS17 cotransfected with Gαo; type: cell-based; conditions: 100 µM, 10 min
T4 sequence (Q9UGC6 1-210): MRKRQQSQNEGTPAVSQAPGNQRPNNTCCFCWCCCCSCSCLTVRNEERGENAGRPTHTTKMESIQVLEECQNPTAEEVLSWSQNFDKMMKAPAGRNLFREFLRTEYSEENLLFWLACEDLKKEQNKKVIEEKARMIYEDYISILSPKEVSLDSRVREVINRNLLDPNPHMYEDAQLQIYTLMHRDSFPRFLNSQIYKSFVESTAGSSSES
In short: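 HEK293T cells were plated at 25 000 per well on poly-D-lysine-coated glass-bottom plates and held overnight at 37 °C, 5% CO2. They were cotransfected with hGαo (pcDNA 3.1(+)) and pAcGFP-RGS17FL using Lipofectamine 2000. At 24 h the medium was replaced with serum-free, phenol-red-free DMEM. Test compound was added at 2× in that medium to give 1× final (0.07–0.8% DMSO). Live cells were imaged by confocal microscopy.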

[6] = Solubility in aqueous buffer for ITC; type: physicochemical; conditions: at the high concentration needed for the ITC experiment

SMILES | gross morphological changes indicative of cytotoxicity [1] | delocalization of RGS17ΔN from the cell membrane [2] | shift in Tm for the G protein (Gα protein) | delocalization of RGS17ΔN from the cell membrane, GFP signal quantification [2] | inhibition of A549 cell growth (A549 lung tumor cells) | covalent adduct formation with RGS17 (RGS17ΔN (1ZV4 construct)) | pKd (RGS17 [3]) | change in enthalpy ΔH (RGS17 [3]) [kcal/mol] | entropic change TΔS (RGS17 [3]) [kcal/mol] | protein:ligand binding stoichiometry (RGS17 [3]) | ΔG binding (RGS17 [3]) [kcal/mol] | melting temperature (Tm) shift for RGS17 (RGS17 [4]) | inhibition of TEM4-18 cell growth (TEM4-18 cells) | reduction of CREB phosphorylation (CREB phosphorylation) | inhibition of PC3E cell growth (PC3E cells) | sensitization of PC3E cells by overexpression of RGS17 (PC3E cells) | growth arrest of RWPE-1 cells (RWPE-1 cells) | localization of GFP full-length RGS17 [5] | solubility in aqueous buffer [6]
Cc1ccc(-n2sc(=O)n(Cc3ccc(F)cc3)c2=O)cc1 [CCG-50014, reference compound] | significant cell shrinkage | did not result in RGS17ΔN delocalization from the membrane |  |  |  |  |  |  |  |  |  |  |  |  |  |  |  |  | 
CC(C)=CCC[C@]1(C)C=Cc2c(O)c3c(c(CC=C(C)C)c2O1)O[C@]12C(=C[C@@H]4C[C@H]1C(C)(C)O[C@@]2(C/C=C(/C)C(=O)O)C4=O)C3=O [compound 3, (−)-gambogic acid] |  |  | drastic negative shift |  |  |  |  |  |  |  |  |  |  |  |  |  |  |  | 
C[n+]1cc2c3c(ccc2c2ccc4cc5c(cc4c21)OCO5)OCO3 [compound 1, sanguinarine] | lack of gross morphological changes | disrupt RGS17–Gα interaction |  | loss of this enrichment at T = final | sub-micromolar inhibition | could not be detected | 6.00 | -0.148 | 8.0202 | 0.82 | -8.168 | only minor melting temperature (Tm) shifts | inhibited the growth | trended toward the proposed mechanism | inhibited the growth | did not result in a sensitization | caused growth arrest | remained at the membrane | 
O=c1c(-c2cc(O)c(O)c(O)c2)coc2cc(O)c(O)c(O)c12 [compound 4, irigenol] | lack of gross morphological changes | disrupt RGS17–Gα interaction |  | demonstrated the same trend | did not demonstrate any level of growth inhibition | could not be detected |  | -2.158 | 6.2313 | 0.33 | -8.389 | only minor melting temperature (Tm) shifts |  | trended toward the proposed mechanism |  |  |  |  | 
CC1=C(O)C(=O)C=C2C1=CC=C1[C@@]2(C)CC[C@@]2(C)[C@@H]3C[C@](C)(C(=O)O)CC[C@]3(C)CC[C@]12C [compound 2, celastrol] | lack of gross morphological changes | disrupt RGS17–Gα interaction |  | loss of this enrichment at T = final | sub-micromolar inhibition | both singly and doubly adducted species |  |  |  |  |  | only minor melting temperature (Tm) shifts | inhibited the growth |  | inhibited the growth | did not result in a sensitization | caused growth arrest |  | not soluble
